Source: ChEMBL document CHEMBL3414507, “Design, synthesis, biological evaluation and preliminary mechanism study of novel benzothiazole derivatives bearing indole-based moiety as potent antitumor agents” (Eur J Med Chem, 2015)
“And” between values parts separate entries of the source, which are not always exact repeats. Equal values may be shown once.

Key:
[1] = Cytotoxicity against human H460 cells after 72 hrs by MTT assay; format: functional, cell-based; conditions: NCI-H460, 72 h
Outline: (§1)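 MTT assay on HT29, H460, A549 and MDA-MB-231 cells with oncrasin-1 and PAC-1 as positive controls; IC50 from three independent experiments.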

HT-29 [2] = test: Cytotoxicity against human HT-29 cells after 72 hrs by MTT assay; format: functional, cell-based; outline: as §1
A549 = test: Cytotoxicity against human A549 cells after 72 hrs by MTT assay; format: functional, cell-based; conditions: A549, 72 h; outline: as §1
MDA-MB-231 = test: Cytotoxicity against human MDA-MB-231 cells after 72 hrs by MTT assay; format: functional, cell-based; conditions: MDA-MB-231, 72 h; outline: as §1
Caspase-3 (Homo sapiens) = target: T1, Caspase-3 (Homo sapiens) (UniProt P42574); test: Activation of procaspase-3 (unknown origin) using Ac-DEVD-pNa as substrate at 10 uM after 2 hrs by spectrophotometry
T1 sequence (whole entry): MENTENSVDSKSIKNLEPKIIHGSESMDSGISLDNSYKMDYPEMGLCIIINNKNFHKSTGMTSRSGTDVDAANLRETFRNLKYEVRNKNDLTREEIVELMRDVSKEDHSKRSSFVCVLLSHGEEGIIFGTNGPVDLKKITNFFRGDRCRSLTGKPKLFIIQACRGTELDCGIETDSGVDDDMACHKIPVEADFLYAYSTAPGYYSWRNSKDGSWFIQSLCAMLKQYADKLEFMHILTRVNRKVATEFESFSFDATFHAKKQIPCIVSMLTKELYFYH

[3] = target: Platelet-derived growth factor receptor beta (Homo sapiens) (UniProt P09619); test: Inhibition of PDGFR-beta (unknown origin) at 10 uM after 30 mins by HTRF method
Chain of Platelet-derived growth factor receptor beta (Homo sapiens) (P09619 whole entry): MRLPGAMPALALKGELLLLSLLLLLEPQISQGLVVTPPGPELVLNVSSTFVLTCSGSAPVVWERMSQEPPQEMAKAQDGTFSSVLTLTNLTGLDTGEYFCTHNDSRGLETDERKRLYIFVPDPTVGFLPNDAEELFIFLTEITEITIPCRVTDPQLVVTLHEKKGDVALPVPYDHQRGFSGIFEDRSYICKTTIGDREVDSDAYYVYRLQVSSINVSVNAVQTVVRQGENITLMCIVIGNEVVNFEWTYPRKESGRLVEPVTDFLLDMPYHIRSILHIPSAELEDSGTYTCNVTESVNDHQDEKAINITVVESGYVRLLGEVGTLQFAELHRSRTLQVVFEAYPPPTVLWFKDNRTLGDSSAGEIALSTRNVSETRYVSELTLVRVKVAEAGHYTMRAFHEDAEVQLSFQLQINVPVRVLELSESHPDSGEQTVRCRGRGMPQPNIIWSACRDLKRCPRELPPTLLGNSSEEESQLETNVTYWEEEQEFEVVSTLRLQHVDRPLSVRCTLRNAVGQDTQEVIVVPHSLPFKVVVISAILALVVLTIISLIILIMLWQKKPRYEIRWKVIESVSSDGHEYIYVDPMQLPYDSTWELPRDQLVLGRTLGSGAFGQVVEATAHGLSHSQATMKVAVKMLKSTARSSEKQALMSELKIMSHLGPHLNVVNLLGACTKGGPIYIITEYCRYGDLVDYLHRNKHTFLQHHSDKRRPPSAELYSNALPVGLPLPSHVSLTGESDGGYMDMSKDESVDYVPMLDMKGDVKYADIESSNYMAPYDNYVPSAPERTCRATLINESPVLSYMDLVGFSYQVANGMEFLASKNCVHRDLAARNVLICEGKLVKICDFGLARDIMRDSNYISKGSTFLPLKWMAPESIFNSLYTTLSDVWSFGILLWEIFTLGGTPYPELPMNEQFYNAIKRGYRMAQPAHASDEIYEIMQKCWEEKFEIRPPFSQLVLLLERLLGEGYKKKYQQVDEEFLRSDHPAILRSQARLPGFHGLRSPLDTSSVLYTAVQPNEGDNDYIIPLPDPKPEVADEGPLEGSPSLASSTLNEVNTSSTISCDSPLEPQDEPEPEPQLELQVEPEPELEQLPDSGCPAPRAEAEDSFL

[4] = target: Receptor-type tyrosine-protein kinase FLT3 (Homo sapiens) (UniProt P36888); test: Inhibition of FLT3 (unknown origin) at 10 uM after 30 mins by HTRF method
Chain of Receptor-type tyrosine-protein kinase FLT3 (Homo sapiens) (P36888 whole entry): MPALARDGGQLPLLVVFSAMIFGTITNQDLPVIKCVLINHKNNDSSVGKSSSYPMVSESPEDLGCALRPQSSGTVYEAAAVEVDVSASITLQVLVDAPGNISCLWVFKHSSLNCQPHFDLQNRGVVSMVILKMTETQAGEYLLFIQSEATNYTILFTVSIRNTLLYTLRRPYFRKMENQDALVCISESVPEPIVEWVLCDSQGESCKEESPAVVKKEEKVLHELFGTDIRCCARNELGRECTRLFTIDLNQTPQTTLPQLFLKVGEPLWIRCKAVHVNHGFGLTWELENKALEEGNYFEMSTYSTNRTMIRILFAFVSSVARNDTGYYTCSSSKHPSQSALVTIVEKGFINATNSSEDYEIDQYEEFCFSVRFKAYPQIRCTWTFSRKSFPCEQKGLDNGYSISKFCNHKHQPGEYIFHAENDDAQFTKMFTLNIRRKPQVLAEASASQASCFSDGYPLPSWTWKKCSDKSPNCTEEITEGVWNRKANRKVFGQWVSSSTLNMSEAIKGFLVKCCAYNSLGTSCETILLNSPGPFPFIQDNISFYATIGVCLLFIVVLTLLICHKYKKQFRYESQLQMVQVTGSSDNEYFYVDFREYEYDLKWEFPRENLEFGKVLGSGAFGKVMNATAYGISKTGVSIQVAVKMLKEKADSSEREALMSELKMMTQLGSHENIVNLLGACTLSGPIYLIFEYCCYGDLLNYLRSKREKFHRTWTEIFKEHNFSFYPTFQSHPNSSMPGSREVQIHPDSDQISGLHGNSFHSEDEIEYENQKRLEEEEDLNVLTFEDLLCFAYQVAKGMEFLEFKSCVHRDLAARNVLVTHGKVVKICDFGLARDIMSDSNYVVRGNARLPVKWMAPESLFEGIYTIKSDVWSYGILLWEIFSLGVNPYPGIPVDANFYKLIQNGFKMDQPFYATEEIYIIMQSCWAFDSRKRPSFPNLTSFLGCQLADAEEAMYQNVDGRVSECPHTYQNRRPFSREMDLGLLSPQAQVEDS

[5] = target: Vascular endothelial growth factor receptor 2 (Homo sapiens) (UniProt P35968); test: Inhibition of KDR (unknown origin) at 10 uM after 30 mins by HTRF method
Chain of Vascular endothelial growth factor receptor 2 (Homo sapiens) (P35968 whole entry): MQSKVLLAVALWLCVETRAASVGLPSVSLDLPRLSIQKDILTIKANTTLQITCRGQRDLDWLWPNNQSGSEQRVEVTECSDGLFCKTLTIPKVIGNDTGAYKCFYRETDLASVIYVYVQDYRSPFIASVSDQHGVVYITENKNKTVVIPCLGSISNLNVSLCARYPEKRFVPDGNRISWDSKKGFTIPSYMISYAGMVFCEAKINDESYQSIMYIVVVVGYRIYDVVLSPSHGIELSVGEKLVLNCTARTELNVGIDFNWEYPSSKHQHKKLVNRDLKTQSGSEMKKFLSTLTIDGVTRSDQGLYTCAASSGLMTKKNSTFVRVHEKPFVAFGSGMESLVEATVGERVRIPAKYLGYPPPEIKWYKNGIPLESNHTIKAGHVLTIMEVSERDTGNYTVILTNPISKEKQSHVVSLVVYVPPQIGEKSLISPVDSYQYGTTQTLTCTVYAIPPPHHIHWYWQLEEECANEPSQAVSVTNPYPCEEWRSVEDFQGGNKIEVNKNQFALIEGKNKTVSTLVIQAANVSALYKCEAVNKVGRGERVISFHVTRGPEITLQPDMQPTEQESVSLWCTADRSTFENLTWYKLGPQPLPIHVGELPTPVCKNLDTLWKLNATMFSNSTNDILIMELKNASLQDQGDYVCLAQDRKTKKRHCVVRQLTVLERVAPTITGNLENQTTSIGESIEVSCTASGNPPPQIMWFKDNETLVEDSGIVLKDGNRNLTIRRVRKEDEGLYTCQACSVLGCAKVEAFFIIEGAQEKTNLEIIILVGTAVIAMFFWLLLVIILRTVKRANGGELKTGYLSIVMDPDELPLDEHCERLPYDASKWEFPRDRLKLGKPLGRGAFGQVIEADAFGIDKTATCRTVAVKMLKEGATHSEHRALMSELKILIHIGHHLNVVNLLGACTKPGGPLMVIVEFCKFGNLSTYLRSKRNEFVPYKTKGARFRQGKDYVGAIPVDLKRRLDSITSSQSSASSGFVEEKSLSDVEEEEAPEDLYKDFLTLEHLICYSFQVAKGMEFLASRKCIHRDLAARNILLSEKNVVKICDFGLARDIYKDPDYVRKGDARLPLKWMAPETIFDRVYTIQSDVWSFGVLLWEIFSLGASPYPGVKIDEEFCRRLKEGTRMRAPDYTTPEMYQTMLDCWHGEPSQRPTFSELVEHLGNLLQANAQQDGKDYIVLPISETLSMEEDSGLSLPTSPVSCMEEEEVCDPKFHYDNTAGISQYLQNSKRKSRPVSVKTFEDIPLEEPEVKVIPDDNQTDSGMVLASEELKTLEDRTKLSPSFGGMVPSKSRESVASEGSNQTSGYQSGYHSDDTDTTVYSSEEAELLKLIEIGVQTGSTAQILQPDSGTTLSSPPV

HT-29 [6] = test: Cell cycle arrest in human HT-29 cells assessed as accumulation at G0/G1 phase AT 10 uM after 48 hrs by propidium iodide staining-based assay (reference value: 54.11%); format: functional
Tubulin (Homo sapiens) = Tubulin (Homo sapiens) (UniProt P68371+Q9H4B7+P0DPH7+P68366+Q13509+Q71U36+P04350+Q3ZCM7+P07437+P68363+Q9BQE3+Q6PEY2+Q13885+Q9BVA1+Q9BUF5); test: Inhibition of tubulin (unknown origin) at 10 uM measured for 20 mins by turbidity method; format: protein-complex assay

Cc1ccc(Cn2cc(/C=N/NC(=O)Nc3nc4ccc(CN5CCC(C)CC5)cc4s3)c3ccccc32)cc1
IC50 [1]: 410 nM | IC50 (HT-29 [2]; ht-29): 1030 nM and 5940 nM | IC50 (A549): 2180 nM | IC50 (MDA-MB-231): 1140 nM

CC1CCN(Cc2ccc3nc(NC(=O)N/N=C/c4cn(Cc5ccc(Cl)cc5Cl)c5ccccc45)sc3c2)CC1
IC50 [1]: 1660 nM | IC50 (HT-29 [2]; ht-29): 2120 nM and 5620 nM | IC50 (A549): 3640 nM | IC50 (MDA-MB-231): 3140 nM

CCN(CC)Cc1ccc2nc(NC(=O)N/N=C/c3cn(Cc4ccc(Cl)cc4Cl)c4ccccc34)sc2c1
IC50 [1]: 1080 nM | IC50 (HT-29 [2]; ht-29): 1040 nM and 6060 nM | IC50 (A549): 1900 nM | IC50 (MDA-MB-231): 3280 nM

CCN(CC)Cc1ccc2nc(NC(=O)N/N=C/c3cn(Cc4cccc(Cl)c4)c4ccccc34)sc2c1
IC50 [1]: 220 nM | IC50 (A549): 2410 nM | IC50 (MDA-MB-231): 2050 nM

CCN(CC)Cc1ccc2nc(NC(=O)N/N=C3\C(=O)Nc4ccc(OC(F)(F)F)cc43)sc2c1
IC50 [1]: 2110 nM | IC50 (HT-29 [2]; ht-29): 1900 nM and 5720 nM | IC50 (A549): 1990 nM

CN(C)Cc1ccc2nc(NC(=O)N/N=C/c3cn(Cc4ccc(Cl)cc4Cl)c4ccccc34)sc2c1
IC50 [1]: 950 nM | IC50 (A549): 2000 nM | IC50 (MDA-MB-231): 1410 nM

CN(C)Cc1ccc2nc(NC(=O)N/N=C3\C(=O)Nc4ccc(F)cc43)sc2c1
IC50 [1]: 1550 nM | Activity (Caspase-3 (Homo sapiens)): 9.1% | inhibition [3]: 2.2% | IC50 (HT-29 [2]; ht-29): 970 nM and 6010 nM | inhibition [4]: 34.1% | IC50 (A549): 2310 nM | inhibition [5]: 3.7%

CC1CCN(Cc2ccc3nc(NC(=O)N/N=C/c4cn(Cc5ccccc5Cl)c5ccccc45)sc3c2)CC1
IC50 [1]: 1080 nM | IC50 (HT-29 [2]; ht-29): 1570 nM and 5890 nM | IC50 (A549): 3330 nM | IC50 (MDA-MB-231): 1360 nM

CCN(CC)Cc1ccc2nc(NC(=O)N/N=C3\C(=O)Nc4ccc(F)cc43)sc2c1
IC50 [1]: 1060 nM | IC50 (HT-29 [2]; ht-29): 1550 nM and 5810 nM | IC50 (A549): 2010 nM

CN(C)Cc1ccc2nc(NC(=O)N/N=C3\C(=O)Nc4ccc(Cl)cc43)sc2c1
IC50 [1]: 1170 nM | IC50 (HT-29 [2]; ht-29): 2570 nM and 5590 nM | IC50 (A549): 3180 nM

CN(C)Cc1ccc2nc(NC(=O)N/N=C/c3cn(Cc4ccccc4)c4ccccc34)sc2c1
IC50 [1]: 400 nM | IC50 (A549): 2900 nM | IC50 (MDA-MB-231): 1340 nM

CN(C)Cc1ccc2nc(NC(=O)N/N=C/c3cn(Cc4ccc(C(C)(C)C)cc4)c4ccccc34)sc2c1
IC50 [1]: 810 nM | IC50 (A549): 1850 nM | IC50 (MDA-MB-231): 2230 nM

CCN(CC)Cc1ccc2nc(NC(=O)N/N=C/c3cn(Cc4ccccc4)c4ccccc34)sc2c1
IC50 [1]: 450 nM | IC50 (A549): 3330 nM | IC50 (MDA-MB-231): 1470 nM

CN(C)Cc1ccc2nc(NC(=O)N/N=C/c3c[nH]c4ccccc34)sc2c1
IC50 [1]: 2550 nM | IC50 (HT-29 [2]; Homo sapiens, HT-29, 72 h): 9900 nM | IC50 (HT-29 [2]; ht-29): 5000 nM | IC50 (A549): 3300 nM | IC50 (MDA-MB-231): 1190 nM

CC1CCN(Cc2ccc3nc(NC(=O)N/N=C/c4cn(Cc5cccc(Cl)c5)c5ccccc45)sc3c2)CC1
IC50 [1]: 280 nM | IC50 (HT-29 [2]; ht-29): 730 nM and 6140 nM | IC50 (A549): 2810 nM | IC50 (MDA-MB-231): 2110 nM

CN(C)Cc1ccc2nc(NC(=O)N/N=C/c3cn(Cc4ccc(Cl)cc4)c4ccccc34)sc2c1
IC50 [1]: 290 nM | Activity (Caspase-3 (Homo sapiens)): 70.9% | inhibition [3]: 12.8% | inhibition [4]: 4.1% | IC50 (A549): 840 nM | IC50 (MDA-MB-231): 880 nM | Activity (HT-29 [6]): 68.66% | inhibition [5]: 5.9% | inhibition (Tubulin (Homo sapiens)): 26%

CCN(CC)Cc1ccc2nc(NC(=O)N/N=C/c3c[nH]c4ccccc34)sc2c1
IC50 [1]: 3140 nM | IC50 (HT-29 [2]; ht-29): 12100 nM and 4920 nM | IC50 (A549): 3300 nM | IC50 (MDA-MB-231): 1900 nM

CN(C)Cc1ccc2nc(NC(=O)N/N=C/c3cn(Cc4ccc(Cl)c(Cl)c4)c4ccccc34)sc2c1
IC50 [1]: 1360 nM | IC50 (A549): 940 nM | IC50 (MDA-MB-231): 1000 nM

CN(C)Cc1ccc2nc(NC(=O)N/N=C/c3cn(Cc4ccccc4Cl)c4ccccc34)sc2c1
IC50 [1]: 1600 nM | IC50 (A549): 1080 nM | IC50 (MDA-MB-231): 1180 nM

CCN(CC)Cc1ccc2nc(NC(=O)N/N=C/c3cn(Cc4ccc(C(C)(C)C)cc4)c4ccccc34)sc2c1
IC50 [1]: 1670 nM | IC50 (A549): 1710 nM | IC50 (MDA-MB-231): 2120 nM

CCN(CC)Cc1ccc2nc(NC(=O)N/N=C/c3cn(Cc4ccc(C)cc4)c4ccccc34)sc2c1
IC50 [1]: 320 nM | IC50 (A549): 1510 nM | IC50 (MDA-MB-231): 2010 nM

CC1CCN(Cc2ccc3nc(NC(=O)N/N=C4\C(=O)Nc5ccc(F)cc54)sc3c2)CC1
IC50 [1]: 1430 nM | IC50 (HT-29 [2]; Homo sapiens, HT-29, 72 h): 4100 nM | IC50 (HT-29 [2]; ht-29): 5390 nM | IC50 (A549): 3010 nM

CN(C)Cc1ccc2nc(NC(=O)N/N=C/c3cn(Cc4cccc(Cl)c4)c4ccccc34)sc2c1
IC50 [1]: 420 nM | Activity (Caspase-3 (Homo sapiens)): 48.8% | IC50 (A549): 1240 nM | IC50 (MDA-MB-231): 1140 nM | inhibition (Tubulin (Homo sapiens)): 18%

O=Cc1cn(Cc2ccc(Cl)cc2)c2ccccc12
IC50 [1]: 850 nM | IC50 (HT-29 [2]; Homo sapiens, HT-29, 72 h): 1710 nM | IC50 (A549): 2480 nM | IC50 (MDA-MB-231): 26100 nM

CC1CCN(Cc2ccc3nc(NC(=O)N/N=C/c4cn(Cc5ccccc5)c5ccccc45)sc3c2)CC1
IC50 [1]: 1910 nM | IC50 (HT-29 [2]; ht-29): 2050 nM and 5720 nM | IC50 (A549): 2340 nM | IC50 (MDA-MB-231): 2850 nM

Cc1ccc(Cn2cc(/C=N/NC(=O)Nc3nc4ccc(CN(C)C)cc4s3)c3ccccc32)cc1
IC50 [1]: 200 nM | IC50 (A549): 1600 nM | IC50 (MDA-MB-231): 1220 nM

C=CCc1cccc(/C=N/NC(=O)CN2CCN(Cc3ccccc3)CC2)c1O [PAC-1]
IC50 [1]: 1250 nM | Activity (Caspase-3 (Homo sapiens)): 100% | IC50 (HT-29 [2]; Homo sapiens, HT-29, 72 h): 1020 nM | IC50 (A549): 2510 nM | IC50 (MDA-MB-231): 3200 nM

CC1CCN(Cc2ccc3nc(NC(=O)N/N=C/c4cn(Cc5ccc(C(C)(C)C)cc5)c5ccccc45)sc3c2)CC1
IC50 [1]: 3370 nM | IC50 (HT-29 [2]; ht-29): 1500 nM and 5750 nM | IC50 (A549): 3710 nM | IC50 (MDA-MB-231): 3880 nM

CCN(CC)Cc1ccc2nc(NC(=O)N/N=C/c3cn(Cc4ccc(Cl)cc4)c4ccccc34)sc2c1
IC50 [1]: 370 nM | IC50 (A549): 2940 nM | IC50 (MDA-MB-231): 2570 nM

CCN(CC)Cc1ccc2nc(NC(=O)N/N=C/c3cn(Cc4ccccc4Cl)c4ccccc34)sc2c1
IC50 [1]: 980 nM | IC50 (A549): 1390 nM | IC50 (MDA-MB-231): 900 nM

CC1CCN(Cc2ccc3nc(NC(=O)N/N=C/c4cn(Cc5ccc(Cl)cc5)c5ccccc45)sc3c2)CC1
IC50 [1]: 400 nM | IC50 (HT-29 [2]; ht-29): 750 nM and 6430 nM | IC50 (A549): 2030 nM | IC50 (MDA-MB-231): 2850 nM

CCN(CC)Cc1ccc2nc(NC(=O)N/N=C/c3cn(Cc4ccc(Cl)c(Cl)c4)c4ccccc34)sc2c1
IC50 [1]: 610 nM | IC50 (HT-29 [2]; ht-29): 630 nM and 6200 nM | IC50 (A549): 1470 nM | IC50 (MDA-MB-231): 4490 nM

CC1CCN(Cc2ccc3nc(NC(=O)N/N=C/c4c[nH]c5ccccc45)sc3c2)CC1
IC50 [1]: 4130 nM | IC50 (HT-29 [2]; ht-29): 15200 nM and 4820 nM | IC50 (A549): 3580 nM | IC50 (MDA-MB-231): 2460 nM
